Active and inactive are the calls of the source.
Tests used:
Assay type in all cases: functional, cell-based
LNCaP [1] = test: Induction of apoptosis in human LNCAP cells assessed as procaspase-3 cleavage at 30 uM after 24 hrs by Western blot
How it was run: (§1)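 Cells were treated for various times and total cell lysates prepared. Lysates were resolved on 8–14% polyacrylamide gels and immunoblotted with an antibody to each protein, with b-actin as internal control.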

LNCaP [2] = test: Induction of apoptosis in human LNCAP cells assessed as inhibition of AR mRNA transcription at 30 uM after 24 hrs by RT-PCR
How it was run: (§2)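 Cells were treated as for the blots (24 h compound, then DHT 1.0 nM or none). Total RNA (2 µg) was reverse-transcribed and AR and PSA were quantified by real-time PCR. Relative levels were calculated by the comparative threshold cycle method, with GAPDH as housekeeping gene.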

LNCaP [3] = test: Induction of apoptosis in human LNCAP cells assessed as inhibition of DHT-induced PSA protein expression at 30 uM after 24 hrs by Western blot
How it was run: (§3)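 LNCaP cells were grown 48 h in RPMI 1640 with 10% FBS, then exposed 24 h to compound given in ethanol. This was followed by 2 h with or without DHT (0.1 and 1 nM). Lysate protein was measured by BCA, run on SDS–PAGE and blotted to nitrocellulose. Blots were probed with primary and peroxidase-conjugated secondary antibodies, with chemiluminescent detection.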

LNCaP [4] = test: Cell cycle arrest in human LNCAP cells assessed as accumulation at subG1 phase at 30 uM by flow cytometry; settings: TDE = time-dependent effect
How it was run: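 LNCaP cells exposed for various times, then fixed nuclei stained with propidium iodide. DNA content read by flow cytometry, 10,000 nuclei per sample. Sub-G1 fraction reported as means ± SD of three separate experiments.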

LNCaP [5] = test: Induction of apoptosis in human LNCAP cells assessed as increase in mitochondrial cytochrome C release at 30 uM after 24 hrs by Western blot; how it was run: as §1
LNCaP [6] = test: Induction of apoptosis in human LNCAP cells assessed as PARP cleavage at 30 uM after 24 hrs by Western blot; how it was run: as §1
LNCaP [7] = test: Induction of apoptosis in human LNCAP cells assessed as inhibition of PSA mRNA transcription at 30 uM after 24 hrs by RT-PCR in presence of DHT; how it was run: as §2
LNCaP [8] = test: Induction of apoptosis in human LNCAP cells assessed as inhibition of PSA mRNA transcription at 30 uM after 24 hrs by RT-PCR; how it was run: as §2
LNCaP [9] = test: Induction of apoptosis in human LNCAP cells assessed as decrease in Bcl-XL levels at 30 uM after 24 hrs by Western blot; how it was run: as §1
LNCaP [10] = test: Induction of apoptosis in human LNCAP cells assessed as DNA fragmentation at 30 uM by TUNEL assay
How it was run: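 Cells were treated for the indicated times, then fixed and permeabilized. They were stained with fluorescent TUNEL reagent and analysed by flow cytometry for DNA fragmentation.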

LNCaP [11] = test: Induction of apoptosis in human LNCAP cells assessed as procaspase-8 cleavage at 30 uM by Western blot; settings: TDE = time-dependent effect; how it was run: as §1
LNCaP [12] = test: Induction of apoptosis in human LNCAP cells assessed as inhibition of AR mRNA transcription at 30 uM after 24 hrs by RT-PCR in presence of DHT; how it was run: as §2
LNCaP [13] = test: Induction of apoptosis in human LNCAP cells assessed as decrease in Bcl2 levels at 30 uM after 48 hrs by Western blot; how it was run: as §1
LNCaP [14] = test: Induction of apoptosis in human LNCAP cells assessed as inhibition of PSA protein expression at 30 uM by Western blot; settings: TDE = time-dependent effect
LNCaP [15] = test: Induction of apoptosis in human LNCAP cells assessed as inhibition of AR protein expression at 30 uM by Western blot; settings: TDE = time-dependent effect
LNCaP [16] = test: Induction of apoptosis in human LNCAP cells assessed as decrease in procaspase-8 expression at 30 uM after 24 hrs by Western blot; how it was run: as §1
LNCaP [17] = test: Induction of apoptosis in human LNCAP cells assessed as decrease in procaspase-9 expression at 30 uM after 24 hrs by Western blot; how it was run: as §1
LNCaP [18] = test: Induction of apoptosis in human LNCAP cells assessed as inhibition of DHT-induced AR protein expression at 30 uM after 24 hrs by Western blot; how it was run: as §3

Measured: Activity

C/C=C(\Cc1ccccc1)C(=O)CC(O)CCO (stereo not drawn)
active: LNCaP [1] | LNCaP [2] | LNCaP [3] | LNCaP [4] tde | LNCaP [5] | LNCaP [6] | LNCaP [7] | LNCaP [8] | LNCaP [9] | LNCaP [10] | LNCaP [11] tde | LNCaP [12] | LNCaP [13] | LNCaP [14] tde | LNCaP [15] tde | LNCaP [16] | LNCaP [17] | LNCaP [18]
